Experimental data: ChEMBL document CHEMBL1127349, “6,7,8,9-Tetrahydro-N,N-di-n-propyl-3H-benzindol-8-amines. Derivatives as potent and orally active serotonin 5-HT1A receptor agonists” (J Med Chem, 1994)
Calls of active or inactive are those of the source. No cut-off for these calls is given here.

Tests used:
[1] = Area under the curve after intravenous administration at a dose of 2 umol/kg; assay type: ADME; details: in vivo
[2] = organism: Rattus norvegicus; experiment: The concentration yielding a half maximal decrease of the DOPA was determined in rat limbic system; assay type: functional
[3] = organism: Rattus norvegicus; experiment: The concentration yielding a half maximal decrease of the 5-HTP was determined in rat brain striatum; assay type: functional
Outline: (§1)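 Reserpine-pretreated (5 mg/kg sc, 18 h) male Sprague-Dawley rats, 200–300 g; compounds in saline given sc. DOPA and 5-HTP in limbic system, striatum and hemispheres measured by HPLC with electrochemical detection. Dose–response curves of 4–6 doses (n = 4) per area, fitted to variable-slope sigmoid on log data to give ED50.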

[4] = Time taken to reach maximum concentration after administration of 10 umol/kg dose perorally; assay type: ADME, organism-based; details: in vivo, po
Outline: (§2)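 Male Sprague-Dawley rats, starved 18 h for the oral arm, dosed iv or po. Blood sampled at intervals up to 12 h. Compound measured by GC/mass spectrometry against an internal standard, with a standard curve over 2–1000 pmol/mL in blank blood. tmax read from concentration–time curves, n = 4–6.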

[5] = test system: Rattus norvegicus; experiment: Motor activity was measured by motility testing on injecting the compound subcutaneously into rats at the dose of 12.5 umol/kg; assay type: functional
Outline: (§3)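 Rats given reserpine 5 mg/kg sc 18 h beforehand, then test compound sc in neck (n = 4). Placed singly in photocell motility meters straight after dosing; counts recorded for 30 min, gross behaviour observed throughout. Value as counts/30 min with SEM.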

[6] = Maximum concentration in plasma after administration of 2 umol/kg dose intravenously; assay type: ADME, organism-based; parameters: dose 2 umol/kg, route intravenous; details: iv
[7] = Bioavailability in rat (dose 10 uM/kg); assay type: ADME, organism-based; details: in vivo
Outline: (§4)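 Male Sprague-Dawley rats; oral group starved 18 h, compared with iv dosing. Blood sampled up to 12 h, levels by GC/MS. Absolute oral availability F (po/iv) from ratio of AUCs of blood concentration–time curves, po n = 5, iv n = 3.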

[8] = molecular target: D(2) dopamine receptor (Rattus norvegicus, UniProt P61169); experiment: Displacement of the radioligand [3H]spiperone from D2 receptor
D(2) dopamine receptor, sequence (P61169 whole entry): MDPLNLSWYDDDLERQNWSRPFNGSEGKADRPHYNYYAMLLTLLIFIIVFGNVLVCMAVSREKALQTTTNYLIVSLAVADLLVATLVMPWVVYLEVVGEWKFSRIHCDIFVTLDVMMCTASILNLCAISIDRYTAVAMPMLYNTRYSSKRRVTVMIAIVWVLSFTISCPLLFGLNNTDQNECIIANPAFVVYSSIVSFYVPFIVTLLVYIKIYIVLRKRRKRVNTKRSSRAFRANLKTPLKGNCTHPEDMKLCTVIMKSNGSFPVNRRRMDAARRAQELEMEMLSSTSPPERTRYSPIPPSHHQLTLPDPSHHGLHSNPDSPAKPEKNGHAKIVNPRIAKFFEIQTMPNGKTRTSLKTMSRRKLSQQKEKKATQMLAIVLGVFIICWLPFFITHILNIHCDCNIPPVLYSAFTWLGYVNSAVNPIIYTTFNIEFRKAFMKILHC
Outline: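 Rat striatal membranes in 50 mM potassium phosphate buffer, incubated with 0.5 nM [3H]spiperone (3 mg tissue) 10 min at 37 °C. Nonspecific binding defined with 10 μM 6,7-ADTN. IC50 converted to Ki by Cheng–Prusoff; 3–7 experiments, each concentration in triplicate.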

[9] = test system: Rattus norvegicus; experiment: The concentration yielding a half maximal decrease of the DOPA was determined in rat brain hemispheres; inactive at 12.5 umol/kg; assay type: functional, organism-based; outline: as §1
[10] = Maximum concentration in plasma after administration of 10 umol/kg dose perorally; assay type: ADME, organism-based; parameters: dose 10 umol/kg, route oral; details: po
Outline: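 Male Sprague-Dawley rats starved 18 h, dosed orally. Blood samples over up to 12 h, drug quantified by GC/MS against internal standard (2–1000 pmol/mL standard curve). Cmax read from concentration–time curve; SEM, n = 4–6.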

[11] = organism: Rattus norvegicus; experiment: The concentration yielding a half maximal decrease of the 5-HTP was determined in rat brain hemispheres; assay type: functional; outline: as §1
[12] = organism: Rattus norvegicus; experiment: The concentration yielding a half maximal decrease of the 5-HTP was determined in rat limbic system; assay type: functional; outline: as §1
[13] = test system: Rattus norvegicus; experiment: Ratio of the 5HTP-accumulation decrease in limbic regions after sc and po administration at 10 umol/kg; assay type: functional, Limbic system
Outline: (§5)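 Ratio of ED50 for decrease of limbic 5-HTP accumulation after oral versus sc dosing in reserpine-pretreated rats; 5-HTP measured by HPLC with electrochemical detection.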

[14] = Half life in plasma after administration of 2 umol/kg dose intravenously; assay type: ADME, organism-based; details: iv
[15] = organism: Rattus norvegicus; experiment: Log concentration to inhibit 5-HTP accumulation was determined in rat brain hemispheres; assay type: functional; outline: as §1
[16] = organism: Rattus norvegicus; experiment: Log concentration to inhibit 5-HTP accumulation was determined in rat limbic system; assay type: functional; outline: as §1
[17] = organism: Rattus norvegicus; experiment: Log concentration to inhibit DOPA accumulation was determined in rat limbic system; assay type: functional; outline: as §1
[18] = organism: Rattus norvegicus; experiment: Log concentration to inhibit 5-HTP accumulation was determined in rat brain striatum; assay type: functional; outline: as §1
[19] = test system: Rattus norvegicus; experiment: The concentration yielding a half maximal decrease of the DOPA was determined in rat brain striatum; inactive at 12.5 umol/kg; assay type: functional, organism-based
[20] = Time taken to reach maximum concentration after administration of 2 umol/kg dose intravenously; assay type: ADME, organism-based; details: in vivo, iv
[21] = test system: Rattus norvegicus; experiment: Ratio of the 5HTP-accumulation decrease in limbic regions of oral to that of sc administration; assay type: functional, Limbic system; outline: as §5
[22] = Bioavailability in rats after 5 mg/kg (i.v.) and 40 mg/kg (p.o.) administration; assay type: ADME, organism-based; details: rat, in vivo, po; outline: as §4
[23] = Half life in plasma after administration of 2 umol/kg dose perorally; assay type: ADME, organism-based; details: po
[24] = test system: Rattus norvegicus; experiment: The concentration yielding a half maximal decrease of the DOPA was determined in rat limbic system; inactive at 3.1 umol/kg; assay type: functional, organism-based
[25] = test system: Rattus norvegicus; experiment: Motor activity was measured by motility testing on injecting the compound subcutaneously into rats at the dose of 0.02 umol/kg (1a) and 3.5 umol/kg (1b)
[26] = test system: Rattus norvegicus; experiment: The concentration yielding a half maximal decrease of the DOPA was determined in rat brain striatum; inactive at 3.1 umol/kg; assay type: functional, organism-based
[27] = test system: Rattus norvegicus; experiment: The concentration yielding a half maximal decrease of the DOPA was determined in rat brain hemispheres; inactive at 3.1 umol/kg; assay type: functional, organism-based; outline: as §1
[28] = Time taken to reach maximum concentration after administration of 4 umol/kg dose intravenously; assay type: ADME, organism-based; details: in vivo, iv; outline: as §2
[29] = Half life in plasma after administration of 4 umol/kg dose intravenously; assay type: ADME, organism-based; details: iv
Outline: (§6)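 Male Sprague-Dawley rats, iv dosing. Blood sampled at intervals up to 12 h, plasma drug levels by GC/MS with internal standard and a 2–1000 pmol/mL standard curve in blank blood. AUC from total area of concentration–time curve; iv n = 3 (table values SEM, n = 4–6).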

[30] = Maximum concentration in plasma after administration of 4 umol/kg dose intravenously; assay type: ADME, organism-based; parameters: dose 4 umol/kg, route intravenous; details: iv; outline: as §6
[31] = test system: Rattus norvegicus; experiment: The concentration yielding a half maximal decrease of the DOPA was determined in rat brain hemispheres; Inactive at 12.5 umol/kg; assay type: functional, organism-based; outline: as §1
[32] = organism: Rattus norvegicus; experiment: The concentration yielding a half maximal decrease of the DOPA was determined in rat brain striatum; assay type: functional; outline: as §1
[33] = Area under the curve after intravenous administration at a dose of 4 umol/kg; assay type: ADME; details: in vivo; outline: as §6
[34] = organism: Rattus norvegicus; experiment: The concentration yielding a half maximal decrease of the 5-HTP was determined in rat brain striatum.; assay type: functional
[35] = organism: Rattus norvegicus; experiment: The concentration yielding a half maximal decrease of the 5-HTP was determined in rat limbic system.; assay type: functional
[36] = organism: Rattus norvegicus; experiment: Log concentration to inhibit DOPA accumulation was determined in rat brain striatum; assay type: functional; outline: as §1
[37] = test system: Rattus norvegicus; experiment: Ratio of the 5HTP-accumulation decrease in limbic regions after sc to that of po administration at 10 umol/kg; assay type: functional, Limbic system
[38] = organism: Rattus norvegicus; experiment: The concentration yielding a half maximal decrease of the 5-HTP was determined in rat brain hemispheres.; assay type: functional
[39] = test system: Rattus norvegicus; experiment: The concentration yielding a half maximal decrease of the 5-HTP was determined in rat brain hemispheres; inactive at 11 umol/kg; assay type: functional, organism-based; outline: as §1
[40] = organism: Rattus norvegicus; experiment: The concentration yielding a half maximal decrease of the DOPA was determined in rat brain striatum. pED50 values in parenthesis; assay type: functional
[41] = test system: Rattus norvegicus; experiment: The concentration yielding a half maximal decrease of the 5-HTP was determined in rat limbic system; inactive at 11 umol/kg; assay type: functional, organism-based; outline: as §1
[42] = test system: Rattus norvegicus; experiment: The concentration yielding a half maximal decrease of the 5-HTP was determined in rat brain striatum; inactive at 11 umol/kg; assay type: functional, organism-based; outline: as §1
[43] = organism: Rattus norvegicus; experiment: The concentration yielding a half maximal decrease of the DOPA was determined in rat limbic system. pED50 values in parenthesis; assay type: functional
[44] = test system: Rattus norvegicus; experiment: The concentration yielding a half maximal decrease of the DOPA was determined in rat brain hemispheres; inactive at 11 umol/kg; assay type: functional, organism-based; outline: as §1
[45] = test system: Rattus norvegicus; experiment: The concentration yielding a half maximal decrease of the DOPA was determined in rat brain striatum; Partial response at 50 umol/kg; assay type: functional, organism-based
[46] = test system: Rattus norvegicus; experiment: The concentration yielding a half maximal decrease of the DOPA was determined in rat brain hemispheres; inactive at 50 umol/kg; assay type: functional, organism-based; outline: as §1
[47] = test system: Rattus norvegicus; experiment: The concentration yielding a half maximal decrease of the DOPA was determined in rat limbic system; Partial response at 50 umol/kg; assay type: functional, organism-based
[48] = test system: Rattus norvegicus; experiment: The concentration yielding a half maximal decrease of the 5-HTP was determined in rat limbic system; Partial response at 50 umol/kg; assay type: functional, organism-based; outline: as §1
[49] = test system: Rattus norvegicus; experiment: The concentration yielding a half maximal decrease of the 5-HTP was determined in rat brain striatum; inactive at 50 umol/kg; assay type: functional, organism-based; outline: as §1
[50] = test system: Rattus norvegicus; experiment: The concentration yielding a half maximal decrease of the 5-HTP was determined in rat brain hemispheres; inactive at 50 umol/kg; assay type: functional, organism-based; outline: as §1
[51] = test system: Rattus norvegicus; experiment: Motor activity was measured by motility testing on injecting the compound subcutaneously into rats at the dose of 12.5 uM/Kg; assay type: functional; outline: as §3

CCCN(CCC)[C@H]1CCc2ccc3[nH]cc(C=O)c3c2C1
AUC [1]: 607 pM/kg | ED50 [2]: 4.33 µmol/kg | ED50 [3]: 0.052 µmol/kg | Tmax [4]: 0.8 h | Counts/30 min [5]: 413 | Cmax [6]: 849 nM | bioavailability [7]: 72% | Ki [8]: 3590 nM | ED50 [9]: inactive | Cmax [10]: 606 nM | ED50 [11]: 0.032 µmol/kg | ED50 [12]: 0.11 µmol/kg | ED50 [13]: 18% | half-life [14]: 1 h | pED50 [15]: 7.49 | pED50 [16]: 6.94 | pED50 [17]: 5.36 | pED50 [18]: 8.28 | ED50 [19]: inactive | Tmax [20]: 2 min

CCCN(CCC)[C@@H]1CCc2ccc3[nH]cc(C=O)c3c2C1
AUC [1]: 431 pM/kg | ED50 [3]: 0.12 µmol/kg | Tmax [4]: 2.5 h | ED50 [21]: 15% | bioavailability [22]: 46% | Cmax [6]: 712 nM | Ki [8]: 382 nM | half-life [23]: 1.5 h | ED50 [24]: inactive | Cmax [10]: 108 nM | ED50 [11]: 0.45 µmol/kg | ED50 [12]: 0.072 µmol/kg | Counts/30 min [25]: 162 | pED50 [15]: 6.34 | pED50 [16]: 7.14 | pED50 [18]: 6.91 | ED50 [26]: inactive | ED50 [27]: inactive | Tmax [20]: 2 min

CCCN(CCC)[C@@H]1CCc2ccc3[nH]c(C#N)cc3c2C1 [U-92,016-A]
Tmax [28]: 4 min | half-life [29]: 1.5 h | ED50 [2]: 2.01 µmol/kg | Cmax [30]: 2570 nM | ED50 [31]: inactive | Tmax [4]: 1.25 h | ED50 [32]: 3.36 µmol/kg | Activity [5]: 194 Counts 30min-1 | AUC [33]: 1817 pM/kg | ED50 [34]: 0.079 µmol/kg | bioavailability [7]: 63% | Ki [8]: 538 nM | ED50 [35]: 0.21 µmol/kg | pED50 [36]: 5.47 | Cmax [10]: 1120 nM | ED50 [37]: 55% | pED50 [15]: 6.56 | pED50 [16]: 6.67 | pED50 [17]: 5.69 | pED50 [18]: 7.1 | ED50 [38]: 0.28 µmol/kg

CCCN(CCC)C1CCc2ccc(O)cc2C1 (centres undefined)
ED50 [39]: inactive | ED50 [40]: 0.03 µmol/kg | ED50 [41]: inactive | ED50 [42]: inactive | Counts/30 min [25]: 170 | ED50 [43]: 0.027 µmol/kg | ED50 [44]: inactive

CCCN(CCC)C1CCc2cc3cc[nH]c3cc2C1 (centres undefined)
ED50 [45]: Weak activity | ED50 [46]: inactive | ED50 [47]: Weak activity | ED50 [48]: Weak activity | ED50 [49]: inactive | ED50 [50]: inactive | Activity [51]: 51 Counts 30min-1
